In assay [1] the test system is HCT-116. Kind of assay: Induction of apoptosis in Bax-/- human HCT116 cells assessed as late apoptotic cells level pre-incubated with 20 uM pan-caspase inhibitor Z-VAD-FMK for 5 hrs followed by compound addition and further incubated for 48 hrs by Annexin V-FITC/PI staining based cytometry (reference value: 0.1%). The class given is functional. The arrangement: scale not given: the % may be the effect or the level left.

Assay [2] concerns HCT-116. Kind of assay: Cytotoxicity against human HCT116 cells assessed as reduction in cell viability incubated for 24 hrs by MTT assay. The settings on record: HCT-116, 24 h. The class given is functional, cell-based. Summed up: (§1)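 Cells were kept in McCoy's 5A with 10% fetal bovine serum, streptomycin and 100 units·mL⁻¹ penicillin at 37 °C under 5% CO₂/95% air. Viability was read by MTT optical density. IC50 is the concentration that lowers optical density by 50% relative to untreated cells. Values are means with SD of at least three independent determinations.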
In general terms: Tetrazolium assays rely on reduction of a dye to a coloured formazan, in cell work by metabolically active cells.

For assay [3], the system named is HCT-116. Kind of assay: Induction of apoptosis in p53-/- human HCT116 cells assessed as viable cells level at 4 uM incubated for 48 hrs by Annexin V-FITC/PI staining based cytometry (reference value: 96.2%). The assay is classed as functional. Summed up: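 HCT116 p53-/- cells (Vogelstein line) in McCoy's 5A with 10% FBS, 37 °C, 5% CO2. Seeded at 5×10^5 in 6-well plates, treated with vehicle or 4 μM at 80% confluence. After treatment, trypsinised, washed twice in ice-cold PBS pH 7.4, and stained in binding buffer with Annexin V-FITC and PI for 15 min at room temperature in the dark. Read by flow cytometry.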

The subject of assay [4] is HCT-116. Kind of assay: Induction of apoptosis in Bax-/- human HCT116 cells assessed as necrotic cells level incubated for 48 hrs by Annexin V-FITC/PI staining based cytometry (reference value: 0.2%). The assay is classed as functional. The gist of the method:
(§2)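 Cells were plated at 5×10^5 per well and treated once 80% confluent. After trypsinisation and two washes in ice-cold PBS (pH 7.4), cells were stained with Annexin V-FITC and PI for 15 min at room temperature in the dark. Analysis was by flow cytometry. The legend gives vehicle or 4 µM for the p53-/- and Bax-/- lines.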

Assay [5] has as its system HCT-116. Kind of assay: Induction of apoptosis in human HCT116 cells assessed as increase in cleaved PARP level pre-incubated with 20 uM pan-caspase inhibitor Z-VAD-FMK for 5 hrs followed by compound addition and further incubated for 48 hrs by Western blot method. The assay is classed as functional, cell-based. The gist of the method:
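Cells were pretreated for 5 h with DMSO or 20 µM Z-VAD-FMK before compound exposure. Lysates were made in SDS buffer and quantified by BCA. Proteins were run on 10% SDS-PAGE, transferred to PVDF, and probed with cleaved PARP (1:1000) and GAPDH (1:5000) loading control, with ECL detection.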
(A western blot detects proteins with antibodies after separation by electrophoresis.)

Assay [6] relates to HCT-116. Kind of assay: Induction of apoptosis in p53-/- human HCT116 cells assessed as increase in cleaved PARP level at 4 to 16 uM by Western blot method. The class given is functional, cell-based. Summed up: (§3)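 Lysates were made in SDS buffer (2% SDS, 50 mM Tris-HCl pH 6.8) and quantified by BCA. Equal protein was run on 10% SDS-PAGE and transferred to PVDF. Membranes were blocked in 5% milk, probed overnight at 4 °C for cleaved PARP (1:1000) with GAPDH (1:5000), and detected with HRP secondary antibody and ECL.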

Assay [7] relates to HCT-116. The assay can be described thus: Induction of apoptosis in Bax-/- human HCT116 cells assessed as increase in cleaved PARP level at 4 to 16 uM by Western blot method. The class given is functional, cell-based. The gist of the method: as §3
In assay [8] the test system is HCT-116. Kind of assay: Induction of apoptosis in Bax-/- human HCT116 cells assessed as early apoptotic cells level at 4 uM incubated for 48 hrs by Annexin V-FITC/PI staining based cytometry (reference value: 4.4%). The assay is classed as functional. The gist of the method: as §2
Assay [9] has as its system HCT-116. Kind of assay: Inhibition of colony formation of p53-/- human HCT116 cells at 4 to 16 uM incubated for 24 hrs by crystal violet staining based photography. The assay is classed as functional, cell-based. The gist of the method: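 Cells (HCT116, RKO, HCT116 p53-/-, HCT116 Bax-/-) seeded at 300 per well in 12-well plates for 48 h, then treated 24 h. Drug medium replaced with fresh medium; about 10 days later colonies stained 15 min with crystal violet, photographed and counted. Run in triplicate.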

In assay [10] the test system is HCT-116. Kind of assay: Induction of apoptosis in p53-/- human HCT116 cells assessed as early apoptotic cells level at 4 uM incubated for 48 hrs by Annexin V-FITC/PI staining based cytometry (reference value: 2.9%). The assay is classed as functional. Summed up:
as §2

In the next assay the test system is HEp-2. The assay can be described thus: Cytotoxicity against human Hep2 cells assessed as reduction in cell viability incubated for 24 hrs by MTT assay. The class given is functional, cell-based. The following applies: HEp-2, 24 h. The gist of the method:
as §1

Activity calls are given as the source filed them. No cut-off for these calls is given here.

Usually IC50 stands for the concentration that inhibits the measured activity by half. Consider `CCN(CC)CCCNC(=O)c1cn(CCCc2ccccc2)c2cc(Cl)ccc2c1=O.Cl`, for which the Activity in the assay with HCT-116 [1] is 0.9%; in the assay with HCT-116 [3], 72.1%; in the assay with HCT-116 [4], 0.2%; in the assay on HCT-116 [8] it was 25.6%; with HCT-116 [10], 24.8%. The IC50 in the assay with HCT-116 [2] worked out at 5.79 µM; with HEp-2, 3.53 µM. In addition, the outcome in the assay on HCT-116 [5] was inactive. Also, the outcome in the assay on HCT-116 [6] and in the assay on HCT-116 [7] was Active. Moreover, the inhibition result in the assay with HCT-116 [9] is “Active”.

The record behind these values is ChEMBL document CHEMBL4190353, “Synthesis, structure-activity relationships and preliminary mechanism of action of novel water-soluble 4-quinolone-3-carboxamides as antiproliferative agents” (Eur J Med Chem, 2017).
